In ChEMBL document CHEMBL3779881, “Property Focused Structure-Based Optimization of Small Molecule Inhibitors of the Protein-Protein Interaction between Menin and Mixed Lineage Leukemia (MLL)” (J Med Chem, 2016):

Tests used:
[1] = molecular target: Menin/Histone-lysine N-methyltransferase MLL (Homo sapiens, UniProt O00255); test: Inhibition of menin-MLL interaction (unknown origin) after 1 hr by fluorescence polarization assay; type: protein assay
[2] = Growth inhibition of MLL-AF9 transformed mouse bone marrow cells after 7 days by MTT assay; type: functional; conditions: Bone marrow cell, 168 h
[3] = Growth inhibition of Hoxa9/Meis1 transformed mouse bone marrow cells after 7 days by MTT assay; type: functional; conditions: Bone marrow cell, 168 h
Bone marrow cell = test: Selectivity index, ratio of GI50 for Hoxa9/Meis1 transformed mouse bone marrow cells to GI50 for MLL-AF9 transformed mouse bone marrow cells; type: functional
[4] = Half life in CD-1 mouse liver microsomes at 1 uM after 3 to 60 mins by LC-MS/MS analysis; type: ADME
Mus musculus [5] = test: Tmax in C57BL/6 mouse plasma at 30 mg/kg, po after 24 hrs by LC-MS/MS analysis; type: ADME, organism-based; conditions: in vivo
How it was run: (§1)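 Female C57BL/6 mice dosed iv at 15 mg/kg or orally at 30 mg/kg in 25% DMSO/25% PEG-400/50% PBS (v/v). Serial 50 μL blood samples collected over 24 h (8 h in one experiment), spun to plasma; concentrations by validated LC-MS/MS in positive-ion MRM mode; parameters from noncompartmental analysis.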

Mus musculus [6] = test: Cmax in C57BL/6 mouse plasma at 30 mg/kg, po after 24 hrs by LC-MS/MS analysis; type: ADME, organism-based; set-up: dose 30 mg/kg, route oral; conditions: in vivo; how it was run: as §1
Mus musculus [7] = test: AUC in C57BL/6 mouse at 15 mg/kg, iv after 24 hrs by LC-MS/MS analysis; type: ADME, organism-based; set-up: dose 15 mg/kg, time < 24 hr, route intravenous; conditions: in vivo; how it was run: as §1
Mus musculus [8] = test: AUC in C57BL/6 mouse at 30 mg/kg, po after 24 hrs by LC-MS/MS analysis; type: ADME, organism-based; set-up: time < 24 hr, dose 30 mg/kg, route oral; conditions: in vivo; how it was run: as §1
Mus musculus [9] = test: Half life in C57BL/6 mouse at 15 mg/kg, iv after 24 hrs by LC-MS/MS analysis; type: ADME, organism-based; conditions: in vivo; how it was run: as §1
Mus musculus [10] = test: Half life in C57BL/6 mouse at 30 mg/kg, po after 24 hrs by LC-MS/MS analysis; type: ADME, organism-based; conditions: in vivo; how it was run: as §1
[11] = Clearance in C57BL/6 mouse at 15 mg/kg, iv after 24 hrs by LC-MS/MS analysis; type: ADME, organism-based; conditions: in vivo; how it was run: as §1
Mus musculus [12] = test: Volume of distribution at steady state in C57BL/6 mouse at 15 mg/kg, iv after 24 hrs by LC-MS/MS analysis; type: ADME, organism-based; conditions: in vivo; how it was run: as §1
Mus musculus [13] = test: Oral bioavailability in C57BL/6 mouse at 30 mg/kg after 24 hrs by LC-MS/MS analysis; type: ADME, organism-based; conditions: in vivo; how it was run: as §1

Menin/Histone-lysine N-methyltransferase MLL, sequence (O00255 whole entry): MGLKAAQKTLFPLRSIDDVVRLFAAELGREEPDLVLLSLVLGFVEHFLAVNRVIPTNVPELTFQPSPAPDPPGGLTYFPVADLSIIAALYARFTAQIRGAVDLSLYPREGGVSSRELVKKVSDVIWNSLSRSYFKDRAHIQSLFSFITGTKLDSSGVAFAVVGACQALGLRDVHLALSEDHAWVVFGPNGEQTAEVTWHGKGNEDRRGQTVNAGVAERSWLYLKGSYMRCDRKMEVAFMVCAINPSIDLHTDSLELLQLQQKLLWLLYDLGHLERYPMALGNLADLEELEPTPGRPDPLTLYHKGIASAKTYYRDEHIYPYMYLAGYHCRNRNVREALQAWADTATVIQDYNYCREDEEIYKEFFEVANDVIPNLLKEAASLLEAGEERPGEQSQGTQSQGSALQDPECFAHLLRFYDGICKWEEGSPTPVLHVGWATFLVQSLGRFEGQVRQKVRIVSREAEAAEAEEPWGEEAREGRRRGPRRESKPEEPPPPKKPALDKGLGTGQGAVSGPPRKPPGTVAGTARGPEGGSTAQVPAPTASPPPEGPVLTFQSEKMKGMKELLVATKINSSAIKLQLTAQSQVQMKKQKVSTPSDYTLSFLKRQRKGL
Menin/Histone-lysine N-methyltransferase MLL, sequence (Q03164 1-2718 partner limits assumed): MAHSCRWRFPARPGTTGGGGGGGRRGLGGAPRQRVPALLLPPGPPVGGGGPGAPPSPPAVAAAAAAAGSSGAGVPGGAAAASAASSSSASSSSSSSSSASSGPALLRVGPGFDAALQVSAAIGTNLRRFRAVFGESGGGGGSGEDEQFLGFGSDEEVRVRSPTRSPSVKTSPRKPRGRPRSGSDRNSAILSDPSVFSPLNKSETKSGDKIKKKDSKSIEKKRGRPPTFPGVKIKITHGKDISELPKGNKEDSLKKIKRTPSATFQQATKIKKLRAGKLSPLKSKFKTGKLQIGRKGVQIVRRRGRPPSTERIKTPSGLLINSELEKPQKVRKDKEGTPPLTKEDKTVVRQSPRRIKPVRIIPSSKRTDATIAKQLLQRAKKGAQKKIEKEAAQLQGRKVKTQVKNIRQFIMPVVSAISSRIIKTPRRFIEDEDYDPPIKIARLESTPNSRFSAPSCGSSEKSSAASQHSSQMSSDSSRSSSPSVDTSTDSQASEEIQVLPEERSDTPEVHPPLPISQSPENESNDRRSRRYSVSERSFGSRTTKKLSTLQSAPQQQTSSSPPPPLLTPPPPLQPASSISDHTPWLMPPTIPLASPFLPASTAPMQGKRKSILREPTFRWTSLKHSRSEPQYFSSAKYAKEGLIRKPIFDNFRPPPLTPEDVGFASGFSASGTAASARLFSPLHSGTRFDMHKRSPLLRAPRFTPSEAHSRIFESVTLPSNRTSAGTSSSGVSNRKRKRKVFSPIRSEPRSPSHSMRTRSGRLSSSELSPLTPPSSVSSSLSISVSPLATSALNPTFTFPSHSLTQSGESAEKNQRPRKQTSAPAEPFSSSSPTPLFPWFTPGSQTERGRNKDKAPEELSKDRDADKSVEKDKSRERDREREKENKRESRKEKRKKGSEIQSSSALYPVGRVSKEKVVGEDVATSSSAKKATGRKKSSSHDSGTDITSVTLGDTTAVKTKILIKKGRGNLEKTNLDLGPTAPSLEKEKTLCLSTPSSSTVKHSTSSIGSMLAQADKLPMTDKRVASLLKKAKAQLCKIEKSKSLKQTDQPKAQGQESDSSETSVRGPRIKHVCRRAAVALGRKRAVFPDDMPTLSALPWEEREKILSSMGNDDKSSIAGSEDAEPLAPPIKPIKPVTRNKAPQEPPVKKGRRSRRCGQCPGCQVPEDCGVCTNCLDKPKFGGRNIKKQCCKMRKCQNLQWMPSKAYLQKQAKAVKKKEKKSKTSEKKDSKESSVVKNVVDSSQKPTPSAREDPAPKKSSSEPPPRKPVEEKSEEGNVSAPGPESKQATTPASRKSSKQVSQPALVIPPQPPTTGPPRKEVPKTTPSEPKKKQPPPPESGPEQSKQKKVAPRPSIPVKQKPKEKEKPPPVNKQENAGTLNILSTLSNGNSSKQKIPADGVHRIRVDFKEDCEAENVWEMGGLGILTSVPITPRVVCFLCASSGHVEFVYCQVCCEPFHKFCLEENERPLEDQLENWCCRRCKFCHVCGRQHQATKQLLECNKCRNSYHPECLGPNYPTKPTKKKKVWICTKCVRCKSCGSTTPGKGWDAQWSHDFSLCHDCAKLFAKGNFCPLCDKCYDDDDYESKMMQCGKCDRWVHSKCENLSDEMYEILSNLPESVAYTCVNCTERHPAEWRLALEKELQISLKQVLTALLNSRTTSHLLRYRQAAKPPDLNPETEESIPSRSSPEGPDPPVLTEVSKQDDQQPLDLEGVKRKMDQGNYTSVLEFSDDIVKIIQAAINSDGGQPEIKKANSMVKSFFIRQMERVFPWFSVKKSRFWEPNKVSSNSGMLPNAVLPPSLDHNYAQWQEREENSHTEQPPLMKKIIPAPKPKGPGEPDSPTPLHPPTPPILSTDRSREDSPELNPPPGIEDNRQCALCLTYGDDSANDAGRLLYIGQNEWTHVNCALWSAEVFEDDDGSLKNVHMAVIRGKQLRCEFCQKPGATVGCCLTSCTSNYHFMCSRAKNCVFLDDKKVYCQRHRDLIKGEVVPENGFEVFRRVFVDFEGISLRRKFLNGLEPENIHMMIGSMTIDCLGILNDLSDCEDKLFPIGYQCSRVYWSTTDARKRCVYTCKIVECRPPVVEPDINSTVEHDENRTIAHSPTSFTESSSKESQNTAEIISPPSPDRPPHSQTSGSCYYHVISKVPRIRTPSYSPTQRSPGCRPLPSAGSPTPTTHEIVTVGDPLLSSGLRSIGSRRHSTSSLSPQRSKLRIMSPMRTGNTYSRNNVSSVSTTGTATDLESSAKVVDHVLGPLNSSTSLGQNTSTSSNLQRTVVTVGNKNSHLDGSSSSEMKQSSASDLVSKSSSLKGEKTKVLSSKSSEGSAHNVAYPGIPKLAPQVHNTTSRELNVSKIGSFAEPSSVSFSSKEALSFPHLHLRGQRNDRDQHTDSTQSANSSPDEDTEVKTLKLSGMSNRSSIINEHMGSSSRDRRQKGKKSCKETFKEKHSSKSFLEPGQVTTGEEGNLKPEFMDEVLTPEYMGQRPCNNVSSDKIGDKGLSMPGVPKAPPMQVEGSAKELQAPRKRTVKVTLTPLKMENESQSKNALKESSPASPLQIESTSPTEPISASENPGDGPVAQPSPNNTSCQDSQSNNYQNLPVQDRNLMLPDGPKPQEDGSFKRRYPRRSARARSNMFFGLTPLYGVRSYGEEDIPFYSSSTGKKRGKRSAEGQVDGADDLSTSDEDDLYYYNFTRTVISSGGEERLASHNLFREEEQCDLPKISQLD
Menin/Histone-lysine N-methyltransferase MLL, sequence (Q03164 2719-3969 partner limits assumed): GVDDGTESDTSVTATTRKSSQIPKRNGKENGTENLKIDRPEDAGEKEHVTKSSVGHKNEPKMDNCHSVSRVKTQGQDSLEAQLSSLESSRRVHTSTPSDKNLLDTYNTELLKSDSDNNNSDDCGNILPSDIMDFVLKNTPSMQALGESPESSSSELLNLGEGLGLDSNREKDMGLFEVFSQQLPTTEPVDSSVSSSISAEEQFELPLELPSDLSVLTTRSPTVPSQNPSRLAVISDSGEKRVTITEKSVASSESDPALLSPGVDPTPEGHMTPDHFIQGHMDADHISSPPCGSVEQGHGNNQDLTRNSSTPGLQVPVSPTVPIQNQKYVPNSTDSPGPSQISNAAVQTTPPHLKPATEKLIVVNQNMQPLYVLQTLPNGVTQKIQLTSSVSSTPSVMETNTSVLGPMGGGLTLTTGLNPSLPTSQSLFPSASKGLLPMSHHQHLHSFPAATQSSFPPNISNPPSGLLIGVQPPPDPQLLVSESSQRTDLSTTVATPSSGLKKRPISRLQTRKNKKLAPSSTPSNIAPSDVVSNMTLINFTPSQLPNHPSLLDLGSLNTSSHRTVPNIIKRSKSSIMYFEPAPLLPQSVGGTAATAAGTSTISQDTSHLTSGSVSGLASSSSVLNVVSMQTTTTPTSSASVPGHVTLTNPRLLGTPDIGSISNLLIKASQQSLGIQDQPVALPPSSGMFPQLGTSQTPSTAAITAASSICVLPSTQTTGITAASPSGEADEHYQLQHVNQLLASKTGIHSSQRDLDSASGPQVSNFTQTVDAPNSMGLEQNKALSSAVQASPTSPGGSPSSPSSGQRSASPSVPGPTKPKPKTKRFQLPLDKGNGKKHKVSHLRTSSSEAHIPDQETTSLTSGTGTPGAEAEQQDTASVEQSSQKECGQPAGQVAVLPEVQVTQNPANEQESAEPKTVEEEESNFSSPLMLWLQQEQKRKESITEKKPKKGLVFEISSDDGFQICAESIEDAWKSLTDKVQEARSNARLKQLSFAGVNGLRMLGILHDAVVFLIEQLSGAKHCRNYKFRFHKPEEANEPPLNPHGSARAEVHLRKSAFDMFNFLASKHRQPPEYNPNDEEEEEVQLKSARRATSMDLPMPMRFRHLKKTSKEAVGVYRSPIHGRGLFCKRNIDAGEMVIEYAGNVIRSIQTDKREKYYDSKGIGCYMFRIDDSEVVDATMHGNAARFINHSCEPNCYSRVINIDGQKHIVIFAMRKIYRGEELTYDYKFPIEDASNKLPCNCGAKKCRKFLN

COc1cc2c(cc(C#N)n2Cc2c[nH]nn2)c(C)c1CN1CCC(Nc2ncnc3sc(CC(F)(F)F)cc23)CC1
IC50 [1]: 16 nM | GI50 [2]: 410 nM | GI50 [3]: 9000 nM | RatioGI50 (Bone marrow cell): 22 | t1/2 [4]: 32 min

COc1cc2c(cc(C#N)n2CCO)c(C)c1CN1CCC(Nc2ncnc3sc(CC(F)(F)F)cc23)CC1
IC50 [1]: 16 nM | GI50 [2]: 360 nM | GI50 [3]: 15000 nM | RatioGI50 (Bone marrow cell): 69 | t1/2 [4]: 7.8 min

CO[C@H](CO)Cn1c(C#N)cc2cc(CN3CCC(Nc4ncnc5sc(CC(F)(F)F)cc45)CC3)ccc21
IC50 [1]: 37 nM | GI50 [2]: 660 nM | GI50 [3]: 6900 nM | RatioGI50 (Bone marrow cell): 11 | t1/2 [4]: 5.2 min

COc1cc2[nH]c(C#N)cc2cc1CN1CCC(Nc2ncnc3sc(CC(F)(F)F)cc23)CC1
IC50 [1]: 22 nM | GI50 [2]: 340 nM | GI50 [3]: 16000 nM | RatioGI50 (Bone marrow cell): 47 | t1/2 [4]: 3.7 min

N#Cc1cc2cc(CN3CCC(Nc4ncnc5sc(CC(F)(F)F)cc45)CC3)ccc2n1CC(O)CO (racemic)
IC50 [1]: 37 nM | GI50 [2]: 3400 nM | GI50 [3]: > 12000 nM | RatioGI50 (Bone marrow cell): >3.5 | t1/2 [4]: > 60 min

COCC(O)Cn1c(C#N)cc2cc(CN3CCC(Nc4ncnc5sc(CC(F)(F)F)cc45)CC3)ccc21 (stereo unspecified)
IC50 [1]: 101 nM | GI50 [2]: 2100 nM | t1/2 [4]: < 3 min

Cc1c(CN2CCC(Nc3ncnc4sc(CC(F)(F)F)cc34)CC2)c(O)cc2c1cc(C#N)n2Cc1c[nH]nn1
IC50 [1]: 17 nM | GI50 [2]: 420 nM | GI50 [3]: 10000 nM | RatioGI50 (Bone marrow cell): 24 | t1/2 [4]: 25 min

Cc1c(CN2CCC(Nc3ncnc4sc(CC(F)(F)F)cc34)CC2)c(O)cc2c1cc(C#N)n2Cc1cn[nH]c1
IC50 [1]: 18 nM | GI50 [2]: 270 nM | GI50 [3]: 13000 nM | RatioGI50 (Bone marrow cell): 48 | t1/2 [4]: 25 min

CC(C(N)=O)n1c(C#N)cc2cc(CN3CCC(Nc4ncnc5sc(CC(F)(F)F)cc45)CC3)ccc21 (stereo unspecified)
IC50 [1]: 244 nM

Cc1c(CN2CCC(Nc3ncnc4sc(CC(F)(F)F)cc34)CC2)ccc2c1cc(C#N)n2CCO
IC50 [1]: 44 nM | GI50 [2]: 440 nM | GI50 [3]: 5600 nM | RatioGI50 (Bone marrow cell): 13 | t1/2 [4]: 23 min

N#Cc1cc2cc(CN3CCC(Nc4ncnc5sc(CC(F)(F)F)cc45)CC3)ccc2n1Cc1c[nH]nn1
IC50 [1]: 27 nM | GI50 [2]: 330 nM | GI50 [3]: 10000 nM | RatioGI50 (Bone marrow cell): 30 | t1/2 [4]: 11 min

COc1cc2[nH]c(C#N)cc2c(C)c1CN1CCC(Nc2ncnc3sc(CC(F)(F)F)cc23)CC1
IC50 [1]: 40 nM | GI50 [2]: 100 nM | GI50 [3]: 11000 nM | RatioGI50 (Bone marrow cell): 110 | t1/2 [4]: 39 min | Tmax (Mus musculus [5]): 30 min | Cmax (Mus musculus [6]): 2113 ng/mL | AUC (Mus musculus [7]): 9397 ng·h/mL | AUC (Mus musculus [8]): 8717 ng·h/mL | t1/2 (Mus musculus [9]): 108 min | t1/2 (Mus musculus [10]): 120 min | clearance [11]: 26.6 mL/min/kg | Vdss (Mus musculus [12]): 3.698 L/kg | F (Mus musculus [13]): 46%

CO[C@@H](CO)Cn1c(C#N)cc2cc(CN3CCC(Nc4ncnc5sc(CC(F)(F)F)cc45)CC3)ccc21
IC50 [1]: 40 nM | GI50 [2]: 360 nM | GI50 [3]: 9700 nM | RatioGI50 (Bone marrow cell): 27 | t1/2 [4]: < 3 min

N#Cc1cc2cc(CN3CCC(Nc4ncnc5sc(CC(F)(F)F)cc45)CC3)ccc2n1C[C@@H](O)CO
IC50 [1]: 46 nM | GI50 [2]: 1700 nM | GI50 [3]: > 40000 nM | RatioGI50 (Bone marrow cell): >24 | t1/2 [4]: 48 min

Cc1c(CN2CCC(Nc3ncnc4sc(CC(F)(F)F)cc34)CC2)c(O)cc2c1cc(C#N)n2CCO
IC50 [1]: 27 nM | GI50 [2]: 400 nM | GI50 [3]: 10000 nM | RatioGI50 (Bone marrow cell): 25 | t1/2 [4]: 11 min

N#Cc1[nH]c2ccc(CN3CCC(Nc4ncnc5sc(CC(F)(F)F)cc45)CC3)cc2c1N
IC50 [1]: 124 nM | GI50 [2]: 5200 nM | t1/2 [4]: 27 min
